Values joined by “and” are separate entries in the source; they are usually repeats but may differ in a detail not shown here. Equal values may be shown once.

Type in all cases: functional
For test [1], the system named is Rattus norvegicus. Put plainly: Percentage of animals failing to emit 50 lever presses within 15 min in rats at a compound dose of 0.02 mg/kg. The method in brief: (§1)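 Two-lever drug discrimination in male Sprague–Dawley rats (200–220 g at start), trained against saline on LSD tartrate (0.08 mg/kg), DOI HCl (0.4 mg/kg) or LY293284 (0.025 mg/kg). FR50 food-pellet reinforcement, levers counterbalanced, 15-min sessions at 22–24 °C. %D is the share of tested rats not completing 50 lever presses within 15 min.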

Test [2] deals with Rattus norvegicus. Put plainly: Percentage of animals emitting >80% of lever presses in rats at a compound dose of 0.030 uM/Kg. In a few lines:
(§2)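 Male Sprague–Dawley rats (200–220 g) in a two-lever, FR50 food-reinforced task. Rats were trained to discriminate saline from LSD tartrate (0.08 mg/kg), DOI HCl (0.4 mg/kg) or LY293284 (0.025 mg/kg) in 15-min sessions. %SDL is the share of rats making over 80% of presses on the drug lever. %D is the share failing to make 50 presses within 15 min. ED50 by Litchfield–Wilcoxon log-probit.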

The subject of test [3] is Rattus norvegicus. Nature of the test: Percentage of animals emitting >80% of lever presses in rats at a compound dose of 0.015 uM/Kg. The method in brief: as §2
The subject of test [4] is Rattus norvegicus. Put plainly: Percentage of animals failing to emit 50 lever presses within 15 min in rats at a compound dose of 0.005 mg/kg. In a few lines:
as §1

In test [5] the test system is Rattus norvegicus. Put plainly: Percentage of animals failing to emit 50 lever presses within 15 min in rats at a compound dose of 0.01 mg/kg. The method in brief: as §1
Test [6] deals with Rattus norvegicus. Nature of the test: Percentage of animals emitting >80% of lever presses in rats at a compound dose of 0.060 uM/Kg. In a few lines: as §2
In test [7] the test system is Rattus norvegicus. Put plainly: Percentage of animals failing to emit 50 lever presses within 15 min in rats at a compound dose of 0.027 mg/kg. The method in brief: as §1
Test [8] relates to Rattus norvegicus. Nature of the test: Percentage of animals emitting >80% of lever presses in rats at a compound dose of 0.080 uM/Kg. In a few lines:
as §2

In test [9] the test system is Rattus norvegicus. Put plainly: Percentage of animals failing to emit 50 lever presses within 15 min in rats at a compound dose of 0.2 mg/kg. In a few lines: as §1
For test [10], the target named is 5-hydroxytryptamine receptor 2A (Rattus norvegicus) (UniProt P14842). Nature of the test: Efficacy against 5-hydroxytryptamine 2A receptor.
5-hydroxytryptamine receptor 2A (Rattus norvegicus), sequence (P14842 whole entry): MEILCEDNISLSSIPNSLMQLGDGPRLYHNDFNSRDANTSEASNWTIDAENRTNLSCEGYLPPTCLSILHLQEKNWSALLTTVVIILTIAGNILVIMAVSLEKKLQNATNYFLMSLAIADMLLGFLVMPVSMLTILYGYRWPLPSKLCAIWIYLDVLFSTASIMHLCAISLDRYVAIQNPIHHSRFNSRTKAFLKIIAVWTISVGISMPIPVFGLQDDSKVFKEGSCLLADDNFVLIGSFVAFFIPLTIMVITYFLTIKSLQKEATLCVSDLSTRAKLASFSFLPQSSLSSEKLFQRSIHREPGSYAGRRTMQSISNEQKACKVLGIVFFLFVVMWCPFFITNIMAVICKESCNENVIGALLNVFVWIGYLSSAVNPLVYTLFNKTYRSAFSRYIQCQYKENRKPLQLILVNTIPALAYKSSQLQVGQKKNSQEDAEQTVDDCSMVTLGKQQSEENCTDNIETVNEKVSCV
The test system of test [11] is Rattus norvegicus. Nature of the test: Percentage of animals emitting >80% of lever presses in rats at a compound dose of 1.12 uM/Kg. The method in brief:
as §2

Test [12] has as its system Rattus norvegicus. Put plainly: Percentage of animals failing to emit 50 lever presses within 15 min in rats at a compound dose of 0.4 mg/kg. The method in brief:
as §1

In test [13] the test system is Rattus norvegicus. Nature of the test: Percentage of animals emitting >80% of lever presses in rats at a compound dose of 0.28 uM/Kg. The method in brief:
as §2

Test [14] concerns Rattus norvegicus. Nature of the test: Percentage of animals failing to emit 50 lever presses within 15 min in rats at a compound dose of 0.1 mg/kg. In a few lines: as §1
Test [15] has as its system Rattus norvegicus. Put plainly: Percentage of animals emitting >80% of lever presses in rats at a compound dose of 0.56 uM/Kg. In a few lines:
as §2

For the compound `CCCN(CCC)C1Cc2c[nH]c3ccc(C(C)=O)c(c23)C1` (stereo not given) [LY-293284], the D in test [1] worked out at 0%; in test [4] it was 8%; in test [5], 0%; in test [7], 27%. The SDL is recorded as 45% in test [2], 9% in test [3], 83% in [6] and 100% in [8].

Broadly, the ED50 is the dose at which the effect has come halfway, by size or by number of responders. Higher therefore signals weaker potency. Take `COc1cc(CC(C)N)c(OC)cc1I` (stereo not given): the D in test [9] is recorded as 10%; in test [12] it was 0%; in test [14] it was 0%. In test [10], the ED50 was 0.3 µmol.kg-1 and 0.11 mg/kg. In addition, the results for the SDL in [11], in [13] and in test [15] were 100%, 56% and 89%, respectively.

The values are drawn from ChEMBL document CHEMBL1132613 (J Med Chem, 1999).
